Tests used:
[1] = system: MS2 coat protein; experiment: apparent Kd, MS2 coat protein; higher = weaker binding; RNA-MaP array; tryptophan 2.4 mM where present
Outline: (§1)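 Apparent Kd: the median of filtered binding-curve fits from single clusters. Designs were transcribed on Illumina sequencing-chip clusters by stalled E. coli RNA polymerase and titrated with SNAP-549-labelled MS2 coat protein from 0.7 or 1.5 nM, doubling to 3 µM, in 100 mM Tris-HCl pH 7.5, 80 mM KCl, 4 mM MgCl2, BSA, DTT, yeast tRNA and Tween-20. Each series ran without and then with constant ligand, and green signal was normalised to red-channel RNA signal and control-cluster median Fmax.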

[2] = system: MS2 coat protein; experiment: apparent Kd, MS2 coat protein; higher = weaker binding; RNA-MaP array; theophylline 2 mM where present
Outline: as §1

[3] = designed as: OFF switch for tryptophan, no ligand
[4] = ligand present: tryptophan, designed as: OFF switch for tryptophan
[5] = designed as: ON switch for tryptophan, no ligand
[6] = ligand present: tryptophan, designed as: ON switch for tryptophan
[7] = designed as: ON switch for theophylline, no ligand
[8] = ligand present: theophylline, designed as: ON switch for theophylline
[9] = designed as: OFF switch for theophylline, no ligand
[10] = ligand present: theophylline, designed as: OFF switch for theophylline

Row | Sequence | apparent Kd [2, 7] | apparent Kd [2, 8] | apparent Kd [2, 9] | apparent Kd [2, 10] | also measured
1 | GGAGUCGUCACGGCCGCCACUGCGGUGGUGUGACAUGAGGAUCACCCAUGUUGUCAUGCGGCCCUUAGGACCGGGUGUCGGUUCC |  |  |  |  | apparent Kd [1, 3]: 51.5 nM; apparent Kd [1, 4]: 59.1 nM
2 | AUAUAUACAUGAGGAUCACCCAUGUUAUUACGAGGACCGGUACGGCCGCCACUCGAUAGAGUAGAAGUAAAUUUUAAUUCAUGUA |  |  |  |  | apparent Kd [1, 5]: 14.5 nM; apparent Kd [1, 6]: 13 nM
3 | UGUAGUACCAGACAUGAGGAUCACCCAUGUCGAGGACCGGUACGGCCGCCACUCGGCAGUUUGCGUCCUCAGGUACUCCGGGUAA |  |  |  |  | apparent Kd [1, 3]: 13 nM; apparent Kd [1, 4]: 15 nM
4 | UAAUAAGUGCCGGUUCUCAGAUCCUCAUGUCGAGGACCGGUACGGCCGCCACUCGAAACAUGAGGAUCACCCAUGUAAUAAUAAU |  |  |  |  | apparent Kd [1, 3]: 51.8 nM; apparent Kd [1, 4]: 34.1 nM
5 | AAACAUGAGGAUCACCCAUGUCCUCCUGUCCGAGGACCGGUACGGCCGCCACUCGGUUCUCGGGAGGAUGGUCAAAGACUAUCCA |  |  |  |  | apparent Kd [1, 5]: 290 nM; apparent Kd [1, 6]: 253 nM
6 | GCAUCCUAGUCGGCCGCCACUGGUACGAACACCUUCACCCGUGUGCACAUGAGGAUCACCCAUGUUAGGACCGGGACUAGGAUGC |  |  |  |  | apparent Kd [1, 5]: 8.2 nM; apparent Kd [1, 6]: 7.99 nM
7 | GAUCGACAAAACGUCUAGGAAAACUAGACGCGAGGACCGGUACGGCCGCCACUCGUCCUCACAUGAGGAUCACCCAUGUACGAUC |  |  |  |  | apparent Kd [1, 3]: 31.5 nM; apparent Kd [1, 4]: 177 nM
8 | AUAACAUGAGGAUCACCCAUGUAUUGGUUACGAGGACCGGUACGGCCGCCACUCGUAUUAUAGUGGUAUUUUGUUUAUAUGAUAA |  |  |  |  | apparent Kd [1, 5]: 12.6 nM; apparent Kd [1, 6]: 14.1 nM
9 | CUACAUUUGUAGAAACCGGUCAACAUUAUUCGAGGACCGGUACGGCCGCCACUCGUAUAUUUUAAUACAUGAGGAUCACCCAUGU |  |  |  |  | apparent Kd [1, 5]: 11.6 nM; apparent Kd [1, 6]: 12.1 nM
10 | UACUUGCUGACGGCCGCCACUAGAACAUGAGGAUCACCCAUGUACCCGGUCCUAAUCCUCAUGACUAGGACCGGGUCAGCAAGAU |  |  |  |  | apparent Kd [1, 3]: 22.4 nM; apparent Kd [1, 4]: 21.5 nM
11 | AUCGUACCUCAUGAUACCAGCAUGUGAUCAUAACAUGAGGAUCACCCAUGUAAUCAGUGAUGCCCUUGGCAGCGUAGUCGAUACA | 136 nM | 63 nM |  |  | 
12 | GCUGUAAGUGCAGAUACCAGCAUGUUAUAUUUCUAAUGACAUGAGGAUCACCCAUGUAAAUGCCCUUGGCAGCUGCACUUACAGC | 18.9 nM | 18.8 nM |  |  | 
13 | AGCGACAUGCGUGAUACCAGCUACAUGAGGAUCACCCAUGUACGUCAGUAAUGACUGUGUAGCCCUUGGCAGCAUAAUGCAUGUC |  |  | 34.4 nM | 67.2 nM | 
14 | ACAUGAGGAUCACCCAUGUCACGGCACGAUACCAGCUGAUGCGGUGGCCCUUGGCAGCGUGACGUUUGGUCCCGCGGAUGACGGG | 40.8 nM | 16.8 nM |  |  | 
15 | UCUUGAGUUUCGGAUACCAGUGUUGUCGAUACAUGAGGAUCACCCAUGUUAGAGGAUGUACACCCUUGGCAGCCGGCUGUGGCGG | 20.7 nM | 13 nM |  |  | 
16 | AGCUCAUAGAGUGAUACCAGACUACAUGAGGAUCACCCAUGUUUCUUUUGGUUAUCAUGUGUCCCUUGGCAGCACAAGAAGAGCA |  |  | 13.4 nM | 114 nM | 
17 | AGAUGACACAGUGGAUAGCAAGAUGCCGAUACCAGCUAGGAAACUAGCCCUUGGCAGCGGUACAUGAGGAUCACCCAUGUAUCCU |  |  | 12.2 nM | 58.7 nM | 
18 | AAACGUUGCUGCGAUACCAGACAUGAGGAUCACCCAUGUACCAAGAAAACGUACAUAAAUGUCCCUUGGCAGCGCAGCAACGAAA |  |  | 582 nM | 1110 nM | 
19 | ACAUGAGGAUCACCCAUGUGGCGUCUUGAUACCAGACCCGCACUAGUCCCUUGGCAGCAACUACGUGAGGGUCGCCCAUGUGUAG |  |  | 35.9 nM | 46.8 nM | 
20 | ACACAUGAGGAUCACCCAUGUCCAAUAGAUACCAGUGAUACAGUGCACCCUUGGCAGCUGUUACUGAGUAAUGGUUCCCUCGGAA | 36.6 nM | 46 nM |  |  | 
21 | AAACAUUGCUCAGAUACCAGACAUGAGGAUCACCCAUGUACCAAGGUAAAGAAAUAACGUGUCCCUUGGCAGCUGAGCAAUGAAA |  |  | 10.2 nM | 109 nM | 
22 | AAGGUGAUCCCAGAUACCAGCCUAACAUGAGGAUCACCCAUGUUUGGGACGAAAGUCCCAGGCCCUUGGCAGCUGGGUUGCCAAG | 225 nM | 30.3 nM |  |  | 
23 | AUAUUACAUGUUAUUAUACGGUAUACUGAUACCAGUGUUUCUAUUCACCCUUGGCAGCAGCAACAUGAGGAUCACCCAUGUAUUA | 16.7 nM | 16.9 nM |  |  | 
24 | AAACGUUGCUCAGAUACCAGACAUGAGGAUCACCCAUGUACCAAGGUAACCGAAAGGCAUGUCCCUUGGCAGCUGAGCAACGAAA |  |  | 12.8 nM | 262 nM | 
25 | ACAUGAAGAACAGCGGUGGGCGCGCUCGAUACCAGUAUUUUAAACUACCCUUGGCAGCGACAUGAGGAUCACCCAUGUGAGAUGA |  |  | 18.2 nM | 35.7 nM | 
26 | AGUCUAUGAAGAGAUACCAGUGAGAGACAUAGACAUGAGGAUCACCCAUGUGACAUGAAGCACCCUUGGCAGCUCAACGAGCUCA | 42.8 nM | 16.1 nM |  |  | 

Row | Sequence | apparent Kd [2, 7] | apparent Kd [2, 8] | apparent Kd [2, 9] | apparent Kd [2, 10] | also measured
27 | UGACAUUGCUGCGAUACCAGACAUGAGGAUCACCCAUGUACCAAGGUAACCGAAAGGCAUGUCCCUUGGCAGCGCAGCAAUGUCU |  |  | 11.5 nM | 197 nM | 
28 | AACUGGGUUCGUGAUACCAGCUCACACAUGAGGAUCACCCAUGUAGUGGGUAAAAUGUGGAGCCCUUGGCAGCACUGUGACCACG |  |  | 13.2 nM | 60.7 nM | 
29 | GGGAAUGAACGUGAUACCAGAGAUCCGGUCUCCGUCACUCUACAUGAGGAUCACCCAUGUCUCCCUUGGCAGCACCGUCAUCGGG |  |  | 34.4 nM | 61 nM | 
30 | GACCUUGCGGGCGCCCGCAAGGUCGCGGAUACCAGCGAGGUCCAUCGCCCUUGGCAGCCGAACAUGAGGAUCACCCAUGUCGGUU | 10.9 nM | 11.8 nM |  |  | 
31 | UGUAACAUGAGGAUCACCCAUGUGCACGAUACCAGCUUAUUGGUAGGCCCUUGGCAGCGUAUUCGGAAGAUGUAUAAUAUAUAUC | 13.4 nM | 13.3 nM |  |  | 
32 | AUAAGUAAUGUUACGUGUUUAAUUGCAGAUACCAGACUAUACGUUGUCCCUUGGCAGCUGAAUUACAUGAGGAUCACCCAUGUUG |  |  | 25.9 nM | 25 nM | 
33 | UUCAAAGGGAACGGUGCUGGUGACAGAGAUACCAGCGCGGUAACGCGCCCUUGGCAGCUCAGAACAUGAGGAUCACCCAUGUAAU |  |  | 13.6 nM | 50.2 nM | 
34 | UCUUUCUAUUGUGAUACCAGACGUACAUGAGGAUCACCCAUGUUUCAUUCUUGUUUUAAAGUCCCUUGGCAGCACUAUUUGUUCG |  |  | 16.3 nM | 13.2 nM | 
35 | ACAUGAGGAUCACCCAUGUUCCUCGCCGAUACCAGUGAAGAAUUACGCCCUUGGCAGCGGAAAGAGUGUUUUGGAGAUGAGGUAC |  |  | 72.6 nM | 108 nM | 
36 | GGGAAAGAAUGUGAUACCAGAGAACCGGUCUCCAUCAAUAUACAUGAGGAUCACCCAUGUCUCCCUUGGCAGCACCAUCAUCAAA |  |  | 23.1 nM | 75.8 nM | 
37 | AUAAAUAAAACCGAUACCAGCCUUAUACAUGAGGAUCACCCAUGUUAUGCUUCCUUUUUUGGCCCUUGGCAGCGGAAAUGGGUAA | 83.3 nM | 40.8 nM |  |  | 
38 | UCCUCCUCCGCAAGGAGGAGGAGUUGCGAUACCAGCACGGAAACGUGCCCUUGGCAGCGCACAUGAGGAUCACCCAUGUCAUGUU |  |  | 18 nM | 24 nM | 
39 | GUCCUAGCGAUCGCUCGCUAGGACGCGGAUACCAGCGAGGUCCAUCGCCCUUGGCAGCCGAACAUGAGGAUCACCCAUGUCGGUA | 9.59 nM | 14.9 nM |  |  | 
40 | UGACAUUGCUCAGAUACCAGACAUGAGGAUCACCCAUGUACCAAGGUACGAAAAUAACAUGUCCCUUGGCAGCUGAGCAAUGUCU |  |  | 13.6 nM | 251 nM | 
41 | AUGUCGUUGAAUACAGCGGCAUGGUGUGAUACCAGAAUGAUCAAAUUCCCUUGGCAGCAUCACAUGAGGAUCACCCAUGUUAAGG | 38.3 nM | 52 nM |  |  | 
42 | GAUAGUUGAUGGGAUACCAGCGUGCACAUGAGGAUCACCCAUGUGGUUCGUGUACGACGGCGCCCUUGGCAGCCCAUAUUGUGUA | 151 nM | 18.9 nM |  |  | 
43 | GAUGAACUAUAUGAUACCAGACAACAUGAGGAUCACCCAUGUGAAAGUCGUCCUCUGCCUGUCCCUUGGCAGCGUAUAGUUUAUC |  |  | 50.4 nM | 168 nM | 
44 | AGAGGUGCAACAGAUACCAGUCUACCGUACCUCAGAGAACAUGAGGAUCACCCAUGUAUAGACCCUUGGCAGCUGAUGUUAUUCA |  |  | 22.3 nM | 79 nM | 
45 | UGUAACAUGAGGAUCACCCAUGUGAGUGAUACCAGACUAGUAUUAGUCCCUUGGCAGCACGCUGGGCGAGUGUAUAGUCUAUGCG | 85.9 nM | 84.9 nM |  |  | 
46 | AGCCCUGUACUAGAUACCAGCUACAUGAGGAUCACCCAUGUACGAUAAGACUGUCCAUGUAGCCCUUGGCAGCUGCUCGCAUGUA |  |  | 30.6 nM | 68.8 nM | 
47 | AGAUCUUUCGAAAGAAGGAUCUUGUCUGAUACCAGAGACGAAAGUCUCCCUUGGCAGCAGUGCCAACAUGAGGAUCACCCAUGUA | 20.1 nM | 21.4 nM |  |  | 
48 | GCACGACAUGAGGAUCACCCAUGUGCAGAUACCAGUAGGAUAUCCUACCCUUGGCAGCUGAGUGGAUCCGGAGGACCAUGGGUAA | 38 nM | 82.6 nM |  |  | 
49 | GAUAGUUGAAGGGAUACCAGCCUGGACAUGAGGAUCACCCAUGUAGCGUGUUUGAAACUGGGCCCUUGGCAGCCCAUAUUGUGUA | 15.9 nM | 14.6 nM |  |  | 
50 | UAUUUGGUGCGCGAGCGCUGGAUAAUUGAUACCAGUGAAGAAGAGCGCCCUUGGCAGCGAAUCCUAACAUGAGGAUCACCCAUGU | 37 nM | 42.1 nM |  |  | 
51 | AGCGAUAUGCAUGAUACCAGCUACAUGAGGAUCACCCAUGUGCGUCAGAAAUGACUGUGUAGCCCUUGGCAGCAUAAAGCAUGUA |  |  | 45.1 nM | 87.2 nM | 
52 | AGAAUACAUGUUUUAAUACGGAAAACUGAUACCAGUGUAUCUAUUCACCCUUGGCAGCAGAGACAUGAGGAUCACCCAUGUAUUA | 41.3 nM | 28.6 nM |  |  | 

From the EternaBench riboswitch data
